The test system of one series is NCI-H441. The series is described as follows: Antiproliferative activity against human NCI-H441 cells after 72 hrs by MTT assay. In kind it is functional, cell-based. The note with it: NCI-H441, 72 h. In short, it runs like this:
(§1)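 Compounds (10 mM DMSO stocks, final DMSO ≤0.1%) added at increasing concentrations in PBS, incubated 72 h at 37 °C. MTT read-out, six repeats per concentration, at least two independent experiments.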
(In general: Formazan colour is commonly taken as a measure of viable cells.)

The nature of series [1]: Antiproliferative activity against human NCI-H1373 cells after 72 hrs by MTT assay. The note with it: NCI-H1373, 72 h. In kind it is functional, cell-based. The procedure, abridged: as §1
Series [2] in a line: Antiproliferative activity against human NCI-H1944 cells after 72 hrs by MTT assay. The note with it: NCI-H1944, 72 h. It is filed as functional, cell-based. The procedure, abridged:
as §1

The test system of series [3] is NCI-H1703. Nature of the series: Antitumor activity against human NCI-H1703 cells xenografted in athymic NCr Charles river nu/nu mouse assessed as reduction of tumor weight at 6 umol/kg, iv administered 3 times a week for 3 weeks relative to vehicle treated control. It is filed as functional. Also noted: scale not given: the % may be the effect or the level left. In short, it runs like this: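 H1703 cells (5×10^6) injected s.c. into the flank of 7-week-old female athymic NCr-nu/nu mice. Dosing began once tumors reached at least 2×2×2 mm (typically 4 weeks). Body weight recorded before each injection. Mice sacrificed 2 h after the last dose and tumors excised and weighed. 13–15 mice/group; Mann-Whitney test; mean ± SE.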
Background: A xenograft is tissue or cells of one species grown in another, often human tumour cells in immunodeficient mice.

For a further series, the system named is Mus musculus. Nature of the series: Toxicity in human NCI-H1703 cells xenografted athymic NCr nu/nu Charles river mouse assessed as change in body weight at 6 umol/kg, iv administered 3 times a week for 3 weeks (reference value: 22.5 +/- 0.4g). It is filed as organism-based. To be noted: in vivo, 504 h.
A short description of series [4]: Activation of JNK phosphorylation in human NCI-H1703 cells assessed as increase in ATF3 protein level at 1 uM within 2 hrs by Western blot analysis. In kind it is cell-based.
Series [5] can be described thus: Activation of JNK phosphorylation in human NCI-H1703 cells assessed as increase in ATF3 protein level at 1 uM within 2 hrs by Western blot analysis in presence of JNK inhibitor 1,9-pyrozoloanthrone. In kind it is cell-based. The procedure, abridged: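 Before compound exposure (1 μM), H1703 cells received the JNK inhibitor 1,9-pyrazoloanthrone at 50 μM for 30 min. Phosphorylated JNK, ATF2 and c-jun, and ATF3 protein, then detected by Western blot. Representative blots shown.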
Background: A western blot detects proteins with antibodies after separation by electrophoresis.

The test system of series [6] is NCI-H1703. Nature of the series: Induction of apoptosis in human NCI-H1703 cells assessed as PARP cleavage after 1 to 6 hrs by Western blot analysis. In kind it is functional, cell-based.
In series [7] the test system is NCI-H1703. Nature of the series: Upregulation of ATF3 expression in human NCI-H1703 cells at 1 uM pretreated with ATF3 siRNA for 48 hrs before compound challenge measured after 8 hrs by Western blot analysis. In kind it is functional, cell-based. In short, it runs like this: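 H1703 cells at 60% confluence transfected with ATF3 siRNA, nonsilencing siRNA or reagent only (mock). After 48 h, cells treated with 1 μM compound or equal-volume DMSO for 8 h, then lysed. Western blots probed for ATF3, cleaved PARP p85 and cleaved caspase-3, with β-actin as loading control.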

Active and inactive are the calls of the source. The rule behind the calls is not given here. A value given as a limit tells only on which side of the number the result lay.

As a reminder, the IC50 is the point on the concentration scale where inhibition reaches its midpoint. For the compound `CCOC(=O)N1CCN(/[N+]([O-])=N/Oc2ccc([N+](=O)[O-])cc2[N+](=O)[O-])CC1`, the results for the IC50 (in the series on NCI-H441; in series [1]; in series [2]) were 940 nM, 860 nM and greater than 10000 nM, respectively. Moreover, the Activity in the series on NCI-H1703 [3] came out at 49%; in the series with Mus musculus, 24.9 g. In addition, the outcome (in series [4]; with NCI-H1703 [6]) was Active. Besides, the outcome (in series [5]; in the series with NCI-H1703 [7]) was inactive.
